hK5 inh = kallikrein 5 (human) inhibition; Q9Y337; recombinant hK5, fluorogenic AMC substrate cleavage; inhibition, % at 5 µM; 210,000 compounds, 0.59% hits;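 active means inhibition of 40% or more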
Wee1 degr inh = inhibitors of human Wee1 degradation; P30291; HeLa Luc-Wee1K328M stability, luciferase luminescence; 100% = proteasome inhibitor MG132 effect; reporter increase, % at 5 µM; 220,000 compounds, 1.2% hits;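 active means activation above the mean of all tested compounds plus 3 SD, set per screening run, cut at about 8.8% in these data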;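 further: cells exposed to compound for 20 h before luminescence read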
Target sequence (P30291 whole entry K328M): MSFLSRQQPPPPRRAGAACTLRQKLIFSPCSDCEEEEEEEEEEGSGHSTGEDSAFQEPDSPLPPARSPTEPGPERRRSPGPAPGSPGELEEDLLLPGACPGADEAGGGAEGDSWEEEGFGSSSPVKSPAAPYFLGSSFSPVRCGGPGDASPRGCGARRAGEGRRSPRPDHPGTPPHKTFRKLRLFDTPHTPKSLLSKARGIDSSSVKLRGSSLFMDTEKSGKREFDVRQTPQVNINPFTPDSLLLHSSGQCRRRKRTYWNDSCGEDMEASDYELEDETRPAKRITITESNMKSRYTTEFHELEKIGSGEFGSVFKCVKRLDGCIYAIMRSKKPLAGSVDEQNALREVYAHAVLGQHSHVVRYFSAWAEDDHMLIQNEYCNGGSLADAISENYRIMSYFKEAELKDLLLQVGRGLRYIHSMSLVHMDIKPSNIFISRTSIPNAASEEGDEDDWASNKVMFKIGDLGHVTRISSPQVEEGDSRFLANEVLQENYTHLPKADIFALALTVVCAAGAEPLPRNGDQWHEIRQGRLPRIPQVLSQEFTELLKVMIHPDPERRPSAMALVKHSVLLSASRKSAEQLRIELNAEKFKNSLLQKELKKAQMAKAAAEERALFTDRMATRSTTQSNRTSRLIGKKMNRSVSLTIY
FXIIa inh = blocks human coagulation factor XIIa protease activity; P00748; purified FXIIa, Boc-QGR-AMC fluorogenic substrate, 2 h; inhibition, % at 5 µM; 220,000 compounds, 0.3% hits; AID 800; in the data active means inhibition above about 40%
Thrombin inh = blocks human thrombin protease activity; 220,000 compounds, 0.26% hits; P00734; alpha-thrombin, Boc-VPR-AMC fluorogenic substrate cleavage; inhibition, % at 5 µM;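 active means inhibition at or above 40%; inactive means inhibition below 40%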
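Assay system: human alpha-thrombin enzyme. Reagent: Boc-VPR-AMC substrate, 15 µM final. Compound dosing: one concentration per compound, 5 µM, with 0.2% DMSO. Incubation: room-temperature reaction. Technique: AMC fluorescence, 355/460 nm. Measure: % inhibition relative to enzyme controls and enzyme-free blanks.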
FXIa inh = blocks human coagulation factor XIa protease activity. 220,000 compounds, 0.14% hits. purified FXIa, Boc-Glu-Ala-Arg-AMC fluorogenic substrate. P03951. inhibition, % at 5 µM;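 active means inhibition of at least 40%; inactive means inhibition below 40%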;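 further: fluorescence of freed AMC excited at 355 nm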
A number is an active result; n = inactive; x = no result given. Shown are actives, neighbours in structure and some others; about 2.2% of the full set was active somewhere.

SMILES | hK5 inh | Wee1 degr inh | FXIIa inh | Thrombin inh | FXIa inh
O=C(Nc1cccc(-c2nc3ccccc3o2)c1)c1cccnc1 | n | n | n | x | n
CN(C)C(=O)c1nc2ccccc2s1 | n | n | n | n | n
CSc1nc(-c2ccccc2)nc(N)c1C(C)=O | 44.5 | n | n | n | n
CC(O)C1CCC2C3CC[C@H]4CC(O)CCC4(C)C3CC3(OCCO3)C12C (stereo not given in full) | 138 | n | n | n | n
CCCCNC(=S)Nc1ccccc1Cc1ccccc1 | n | n | n | n | n
COc1cccc(-n2c(SCC(=O)Nc3ccc4c(c3)CCC4)nc3ccccc3c2=O)c1 | 44.6 | n | n | 53.8 | n
CCOc1ccccc1NC(=S)N(CCC(C)C)C1CCN(C(C)=O)CC1 | n | n | n | n | n
O=C(c1ccc2c(=O)n3c(nc2c1)CCCCC3)N1CCc2ccccc21 | n | n | n | n | n
COC(=O)c1cccc(NC(=S)Nc2cc(Cl)ccc2OC)c1 | x | n | n | n | n
CC(O)C(=O)N/N=C/c1cccc2ccccc12 (stereo not given) | 41 | n | n | 48 | n
CCCCNC(=S)Nc1ccc2nc3n(c(=O)c2c1)CCCCC3 | n | n | n | n | n
Cc1cc([N+](=O)[O-])nn1CCCC(=O)Nc1ccc(Cl)cc1Cl | n | n | n | n | n
COc1ccc(C2=NN(CC(=O)Nc3cc(C)ccc3C)C(=O)CC2)cc1 | n | n | n | n | n
COc1cc(-c2nc3ccccn3c2/N=C/c2cccc(F)c2)ccc1O | n | n | n | n | n
COC(=O)c1cccc(NC(=O)CCc2ccccc2)c1 | n | 9.4 | n | n | n
Cc1ccc(NS(=O)(=O)N(C)C)cc1 | n | 9.8 | n | n | n
COc1ccccc1-n1cnnc1SCC(=O)c1c[nH]c2ccccc12 | n | n | n | n | n
C#CCNc1cc(C)nc2ncnn12 | n | n | n | 104 | n
CCCN1CCC2(CC1)C(C#N)=C(N)Oc1c2sc2nc(C)cc(C)c12 | n | n | n | n | n
O=C(c1ccc(S(=O)(=O)N2CCCCC2)cc1)N1CCN(CCN2C(=O)c3cccc4cccc(c34)C2=O)CC1 | n | n | n | n | n
COCCNc1nnc(SCC(=O)NNC(=O)c2ccccc2)s1 | n | n | n | n | n
CCOc1ccc(-n2c(SCC(=O)Nc3cc(C)on3)nnc2-c2c[nH]c3ccccc23)cc1 | n | n | 47.8 | n | n
COc1ccc(C2c3cc(OC)c(OC)cc3CCN2S(C)(=O)=O)cc1OC (stereo not given) | n | n | 46 | n | n
Cc1ccc(C(C(=O)NCc2ccco2)N(C(=O)CNC(=O)c2cccs2)c2c(C)cccc2C)cc1 (stereo not given) | n | n | n | n | n
COc1ccc(CSc2nc(C)cc(C)c2S(C)(=O)=O)cc1 | n | n | n | n | 41
SMILES | hK5 inh | Wee1 degr inh | FXIIa inh | Thrombin inh | FXIa inh
CC(c1ccccc1)N1CCN(C(=O)CCl)CC1 (stereo not given) | n | n | x | n | n
CCCOc1cccc(C(=O)NC(=S)Nc2cccc(NC(=O)c3ccccc3Cl)c2)c1 | n | n | n | n | n
COc1ccc([N+](=O)[O-])cc1NCc1ccco1 | n | n | n | n | 81
Cc1ccc(NC(=S)NCCc2ccccc2)nc1 | n | n | n | n | 54
Cc1nn(CCCC(=O)N2CCN(c3ccc(F)cc3)CC2)c(C)c1[N+](=O)[O-] | n | n | n | n | n
N/C(=N\OC(=O)c1ccc(Cl)c(Cl)c1)c1cccnc1 | n | n | n | n | n
COc1ccccc1NC(=O)c1sc2ncn(Cc3ccc(C)cc3)c(=O)c2c1C | n | n | n | 99 | n
CN(CC(O)COCc1ccccc1F)C1CCCCC1 (stereo not given) | n | n | n | n | n
Cc1ccc2nc(-c3ccc(NC(=O)COC(=O)c4ccco4)cc3)sc2c1 | n | n | n | n | n
Cc1cccc2cc(C(c3nnnn3CC3CCCO3)N3CCc4ccccc4C3)c(=O)[nH]c12 (stereo not given) | 43 | n | n | n | n
CN1CCN(S(=O)(=O)c2ccc(Br)s2)CC1 | n | n | 48 | n | n
COc1ccccc1/C=C(\NC(=O)c1ccc(OC)c(OC)c1)C(=O)Nc1cc([N+](=O)[O-])ccc1C | n | 10 | n | n | n
O=C(CNC(=O)c1ccco1)NCC(=O)OCc1cccc(Cl)c1 | n | n | n | n | n
COC(=O)/C(=C/Nc1ccccc1)[N+](=O)[O-] | n | n | 46 | n | n
